In publication PMC5991896 (Biochimie Open, 2017):

The compounds below were run against T1, fucolectin-related protein (FRP) (Streptococcus pneumoniae, UniProt A0A0H2US34) (assay: enzyme-linked lectinosorbent inhibition assay). Details: TBS-T pH 7.35, 20 °C; no metal needed; ratio from amounts giving 50% inhibition.
T1 sequence (A0A0H2US34 1-1038): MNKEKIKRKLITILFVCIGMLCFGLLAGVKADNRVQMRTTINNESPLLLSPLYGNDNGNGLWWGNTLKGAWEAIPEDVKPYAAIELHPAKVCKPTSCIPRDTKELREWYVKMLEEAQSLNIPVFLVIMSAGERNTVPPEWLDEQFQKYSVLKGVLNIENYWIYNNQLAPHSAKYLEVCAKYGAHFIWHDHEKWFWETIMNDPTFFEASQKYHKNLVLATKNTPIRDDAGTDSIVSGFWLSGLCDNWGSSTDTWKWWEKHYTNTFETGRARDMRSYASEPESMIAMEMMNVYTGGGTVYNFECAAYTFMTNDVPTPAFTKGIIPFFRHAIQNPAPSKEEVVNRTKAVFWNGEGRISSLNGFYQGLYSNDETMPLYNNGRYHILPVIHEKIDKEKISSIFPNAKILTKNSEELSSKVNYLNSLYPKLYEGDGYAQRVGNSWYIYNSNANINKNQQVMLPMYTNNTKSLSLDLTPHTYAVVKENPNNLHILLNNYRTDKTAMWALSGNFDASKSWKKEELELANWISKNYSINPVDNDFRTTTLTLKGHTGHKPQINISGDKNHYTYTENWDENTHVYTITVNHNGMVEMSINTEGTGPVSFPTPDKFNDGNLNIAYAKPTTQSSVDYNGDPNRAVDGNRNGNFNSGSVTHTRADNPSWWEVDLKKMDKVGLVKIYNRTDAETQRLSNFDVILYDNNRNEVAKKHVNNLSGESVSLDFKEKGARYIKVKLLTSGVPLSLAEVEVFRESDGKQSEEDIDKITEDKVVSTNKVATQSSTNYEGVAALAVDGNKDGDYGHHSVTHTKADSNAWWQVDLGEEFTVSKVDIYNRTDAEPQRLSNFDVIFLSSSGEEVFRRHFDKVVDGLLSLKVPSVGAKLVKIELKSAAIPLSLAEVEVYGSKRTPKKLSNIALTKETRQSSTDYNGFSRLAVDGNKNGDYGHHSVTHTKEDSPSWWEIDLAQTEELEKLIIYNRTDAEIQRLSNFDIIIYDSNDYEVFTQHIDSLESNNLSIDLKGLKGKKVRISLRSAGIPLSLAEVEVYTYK
Format: binding
How it was run: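 Recombinant SP2159 FRP expressed in E. coli and biotinylated. Wells coated at 4 °C with 10 μg human ovarian cyst phenol-insoluble glycoprotein bearing H Fucα1→2Gal and Fucα1→3/4GlcNAc glycotopes. Twofold serially diluted saccharide was mixed with an equal volume of fixed FRP for 1 h at 20 °C. TBS-T served as diluent and wash. The nmole/well giving 50% inhibition versus no inhibitor was read from the inhibition curve.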

Molar Relative Potency / LFuc as 1.0 | Compound
4.4 relative to LFuc = 1.0 | CO[C@@H]1O[C@@H](C)[C@@H](O)[C@@H](O)[C@@H]1O [compound 5, Methyl-α-LFuc]
0.09 relative to LFuc = 1.0 | OC1OC[C@@H](O)[C@@H](O)[C@@H]1O (stereo partly drawn) [compound 10, DAra]
4.4 relative to LFuc = 1.0 | OC[C@@H]1OC(O)[C@@H](O)[C@H](O)[C@@H]1O (stereo partly drawn) [compound 6, LGal]
0.7 relative to LFuc = 1.0 | C[C@@H]1O[C@@H](O[C@H]2C(O)O[C@H](CO)[C@H](O)[C@@H]2O)[C@@H](O)[C@H](O)[C@@H]1O (stereo partly drawn) [compound 9, LFucα1→2Gal]
1.8 relative to LFuc = 1.0 | CC(=O)N[C@H]1[C@H](O[C@H]2[C@@H](O)[C@@H](CO)O[C@@H](O[C@H]3[C@H](O)[C@@H](O)C(O)O[C@@H]3CO)[C@@H]2O)O[C@H](CO)[C@@H](O[C@@H]2O[C@@H](C)[C@@H](O)[C@@H](O)[C@@H]2O)[C@@H]1O[C@@H]1O[C@H](CO)[C@H](O)[C@H](O)[C@H]1O[C@@H]1O[C@@H](C)[C@@H](O)[C@@H](O)[C@@H]1O (stereo partly drawn) [compound 7, LFucα1→2Galβ1→3[LFucα1→4]GlcNAcβ1→3Gal β1→4Glc]

More lines, now with the values behind:

Compound | Molar Relative Potency / LFuc as 1.0
C[C@@H]1O[C@H](Oc2ccc([N+](=O)[O-])cc2)[C@@H](O)[C@H](O)[C@@H]1O [compound 1, p-Nitrophenyl-β-LFuc] | 69.1 relative to LFuc = 1.0
CO[C@H]1O[C@@H](C)[C@@H](O)[C@@H](O)[C@@H]1O [compound 3, Methyl-β-LFuc] | 21.9 relative to LFuc = 1.0
C[C@@H]1O[C@@H](Oc2ccc([N+](=O)[O-])cc2)[C@@H](O)[C@H](O)[C@@H]1O [compound 2, p-Nitrophenyl-α-LFuc] | 34.5 relative to LFuc = 1.0
C[C@@H]1O[C@@H](O[C@H]2[C@H](O[C@H]3[C@H](O[C@@H]4O[C@@H](C)[C@@H](O)[C@@H](O)[C@@H]4O)[C@@H](O)C(O)O[C@@H]3CO)O[C@H](CO)[C@H](O)[C@@H]2O)[C@@H](O)[C@H](O)[C@@H]1O (stereo partly drawn) [compound 4, LFucα1→2Galβ1→4[LFucα1→3]Glc] | 5.7 relative to LFuc = 1.0
